The experiment deals with Aryl hydrocarbon receptor (Homo sapiens) (UniProt P35869). As to the kind of experiment: AHR agonists in hepatoma reporter cells, late-stage follow-up, AHR activator project, HG2L7.5c1 HepG2 cells, luminescence (AID 602171). Particulars: HG2L7.5c1 HepG2 DRE-luciferase reporter, 24 h, at 10 µM, hits give high values. The method, boiled down: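 Assay system: HepG2 (HG2L7.5c1) cells with DRE-driven luciferase reporter. Compound: single 10 µM nominal dose from powder samples. Incubation: 24 h compound exposure, 37 °C. Signal: firefly luciferase luminescence of lysed cells. Read-out basis: % of maximal TCDD activation. Control set: TCDD at maximal inducing level as positive reference. Replication: three wells each.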
Chain of Aryl hydrocarbon receptor (Homo sapiens) (P35869 whole entry, looked up): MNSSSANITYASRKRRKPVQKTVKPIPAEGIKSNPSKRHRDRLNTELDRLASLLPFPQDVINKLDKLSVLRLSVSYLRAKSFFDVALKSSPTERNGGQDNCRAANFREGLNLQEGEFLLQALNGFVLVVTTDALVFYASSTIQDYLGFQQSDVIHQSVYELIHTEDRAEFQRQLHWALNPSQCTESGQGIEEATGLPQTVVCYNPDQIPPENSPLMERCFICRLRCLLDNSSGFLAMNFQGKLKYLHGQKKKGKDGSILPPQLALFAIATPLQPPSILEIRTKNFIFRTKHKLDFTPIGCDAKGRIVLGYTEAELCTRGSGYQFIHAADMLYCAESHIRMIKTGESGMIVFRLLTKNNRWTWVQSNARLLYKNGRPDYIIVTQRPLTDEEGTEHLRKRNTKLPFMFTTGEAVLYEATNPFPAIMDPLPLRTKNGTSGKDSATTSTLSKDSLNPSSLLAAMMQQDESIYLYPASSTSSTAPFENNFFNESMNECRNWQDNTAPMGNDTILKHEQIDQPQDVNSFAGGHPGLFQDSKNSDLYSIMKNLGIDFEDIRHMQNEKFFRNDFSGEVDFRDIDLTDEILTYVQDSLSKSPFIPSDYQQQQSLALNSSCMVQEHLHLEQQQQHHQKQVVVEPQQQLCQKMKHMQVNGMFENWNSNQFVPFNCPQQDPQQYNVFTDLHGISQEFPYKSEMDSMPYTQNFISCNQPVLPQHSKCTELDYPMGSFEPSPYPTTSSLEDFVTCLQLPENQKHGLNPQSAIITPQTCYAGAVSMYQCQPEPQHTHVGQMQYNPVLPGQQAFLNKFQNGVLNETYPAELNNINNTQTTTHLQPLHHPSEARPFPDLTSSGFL
On the technique in general: Reporter assays use an easily measured gene product as a stand-in for the process of interest.
As for `O=C1c2ccccc2-c2nc3ccccc3nc21`, the activation (% of TCDD max) was 197%.
As for `O=C(CN1CCOCC1)Nc1nc2ccc([N+](=O)[O-])cc2s1`, the activation (% of TCDD max) was 85%.
Take `COc1cc2ccccc2cc1C(=O)Nc1ccc(C)cc1`: the activation (% of TCDD max) is 113%.
As for `COc1ccccc1NC(=O)c1ccc2c(c1)nnn2C`, the activation (% of TCDD max) was 36%.
The result for `Cc1ccc(Nc2ncccc2C(N)=O)cc1` reads 166%; that for `Cc1cc(Nc2ccc(Br)cc2)n2nc(C)nc2n1`, 88%.
The result for `O=C(Nc1ccon1)c1cnc2sccn2c1=O` reads 75%.
Then `O=C(Nc1cccc(Cl)c1)c1cccnn1`, with 44%; and `Cn1c(C(=O)N2CCC(C(N)=O)CC2)cc2cc(Cl)ccc21`, with 48%.
As for `COc1ccc(C(=O)Nc2cc(OC)c(NC(=O)c3ccco3)cc2OC)cc1`, the activation (% of TCDD max) is 125%.
Then `COc1ccccc1C(=O)Nc1ccc(N2CCCCC2)cc1`, with 52%; and `CN(C)c1nc(N)nc(-c2nc3ccccc3s2)n1`, with 105%; and `CC(=O)c1ccc(NC(=O)c2cc(Cl)nc3ccccc23)cc1`, with 104%.
For the compound `CCOc1ccc(-c2cc(C)n3nc(C(N)=O)cc3n2)cc1`, the activation (% of TCDD max) is 41%.
The result for `CN1CCN(CCCNC(=O)c2cc3c(-c4ccc(Cl)cc4)nn(C)c3s2)CC1` reads 111%.
As to `Cn1c(N)c(C(=O)Nc2ccccc2F)sc1=S`, the activation (% of TCDD max) was 106%.
For `CCC(=O)Nc1cc(OC)c(NC(=O)c2ccccc2)cc1OC`, the activation (% of TCDD max) was 89%.
For `Cc1csc(SCC(=O)Nc2ccc(Cl)cn2)n1`, the activation (% of TCDD max) was 82%.
For the compound `CCCC(=O)Nc1nn(C)c2nc3cc(C)ccc3cc12`, the activation (% of TCDD max) was 34%.
Turning to `COC(=O)c1ccccc1NC(=O)Cn1ccnc1`, the activation (% of TCDD max) was 71%.
In the case of `CCOC(=O)Cc1cc(-c2ccc(O)cc2)nc2ccc3ccccc3c12`, the activation (% of TCDD max) was 109%.
In the case of `COc1ccc(Cl)cc1C(=O)Nc1ccc(N(C)C(C)=O)cc1`, the activation (% of TCDD max) was 165%.
In the case of `CCOc1ccc(NC(=O)c2cc3ccccc3cc2OC)cc1`, the activation (% of TCDD max) was 132%.
As to `COc1ccccc1NC(=O)c1ccc(C(=O)Nc2ccccc2OC)nc1`, the activation (% of TCDD max) is 88%.
For `COc1cc2c(cc1NC(=O)Nc1ccc(C)cc1)oc1ccccc12`, the activation (% of TCDD max) is 146%.
Consider `Cc1nnc(N2C(=O)c3cccc4c([N+](=O)[O-])ccc(c34)C2=O)s1`, for which the activation (% of TCDD max) is 98%.
Then `COc1ccc(NC(=O)c2cccc3c(Br)cccc23)cc1`, with 128%; and `Cc1c(-c2ccn[nH]2)cc(NC(=O)c2ccc(Cl)cc2)c(=O)n1N`, with 86%; and `Cc1ccccc1-c1nc(-c2cccnc2)no1`, with 117%.
Then `Cc1nc(N)nc(Nc2ccc(Cl)cc2)c1Br`, with 78%.
`CCOc1ccccc1NC(=O)c1ccc2nccnc2c1`: the activation (% of TCDD max) is 126%.
With `Cc1ccc(-c2cc(-c3cccs3)[nH]n2)c(O)c1`, the activation (% of TCDD max) is 99%.
The result for `COc1ccccc1NC(=O)Nc1cccnc1` reads 55%.

The record behind these values is PubChem BioAssay AID602171 (The Scripps Research Institute Molecular Screening Center, 2012).
